# VIM-2 inhibitor – VIM-2 metallo-beta-lactamase inhibitors, primary screen, biochemical, epi-absorbance readout, Pseudomonas aeruginosa enzyme; purified VIM-2, nitrocefin hydrolysis, epi-absorbance fluorescence; inhibition, % at 5.6 µM; 0.89% of 290,000 active; AID 1527, 2009;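 active = inhibition above the mean of all tested compounds plus 3 SD, cutoff set per screening run, cut at about 7.5% in these data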;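 also: red hydrolysis product quenches plate fluorescence so inhibitors raise well fluorescence; 0% = enzyme with DMSO and 100% = DMSO without enzyme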
# IMP-1 inh – IMP-1 metallo-beta-lactamase inhibitors, primary screen, biochemical, epi-absorbance readout, Pseudomonas aeruginosa enzyme | purified IMP-1, nitrocefin hydrolysis, epi-absorbance fluorescence | inhibition, % at 5.6 µM | AID 1556, 2009 | 0.45% of 290,000 active;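 active = inhibition above the mean plus 3 SD of all compounds in the same screening run, cut at about 4.5% in these data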;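 also: 0% = IMP-1 with DMSO and 100% = DMSO wells lacking enzyme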
#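 Assay system: purified IMP-1; Quantity: IMP-1 0.2 nM before substrate addition; Medium: HEPES buffer pH 7.1 with ZnSO4 and Brij 35; Incubation: 15 min enzyme–compound preincubation, then 25 min nitrocefin reaction, 25 °C; Signal: fluorescence quenching readout, ex 480/em 530 nm; Controls: DMSO with and without IMP-1; Repeats: singlicate testing.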
# Fh CTSL1 inh – Fasciola hepatica cathepsin L1 inhibitors, primary screen, counter-screen for PFM18AAP inhibitor project, biochemical, QFRET, fluorogenic peptide substrate; 0.49% of 300,000 active; AID 1906, 2009; recombinant F. hepatica cathepsin L1, Z-Leu-Arg-MCA fluorescence; inhibition, % at 5.96 µM;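 active = inhibition above the mean of all tested compounds plus 3 SD, set per screening campaign, cut at about 17% in these data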;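 also: 0% = plate median of test compound wells and 100% = 1 µM Z-Phe-Ala-diazomethylketone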
# PfM18AAP inh – PfM18AAP inhibitors, malaria aminopeptidase, primary screen, biochemical, QFRET, recombinant enzyme; M18 aspartyl aminopeptidase (Plasmodium falciparum 3D7); H-Glu-NHMec fluorogenic cleavage; inhibition, % at 7.35 µM; 1.2% of 290,000 active; AID 1822, 2009;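 active = inhibition above the campaign mean inhibition over all tested compounds plus 3 SD, cut at about 28% in these data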;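 also: 0% = plate median of test compound wells and 100% = 2 mM ZnCl2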
# Active calls of the source: *; . = no result given. Compounds with a hit are over-represented: about 2.7% of the library has one in this group of screens.
SMILES,VIM-2 inhibitor,IMP-1 inh,Fh CTSL1 inh,PfM18AAP inh
O=C(Nc1ccccc1-c1ccccc1)C12CC3CC(CC(C3)C1)C2,-4.9,-3.9,-0.8,-3.9
Cc1nc2ccccc2c2oc(C(=O)N3CC(C)CC(C)C3)cc12 (stereo not given),9.8*,-0.1,-0.1,3.4
O=C(Nc1ccc2nc(-c3cccs3)[nH]c2c1)c1cccs1,-2.1,-1.9,16.9*,1.5
COCCSc1ccccc1C(=O)NCc1ccco1,-5.1,-3.2,0.7,29.9*
CC(=O)NC(CC(=O)Oc1ccc(C)cc1Br)c1ccccc1 (stereo not given),0.5,-1.4,.,2.7
COc1cccc(N=Cc2nc(-c3ccccc3)oc2OC(C)=O)c1,-2.1,-2.9,28.0*,-0.7
Cc1ccc(S(=O)(=O)/N=C2/NC(=O)/C(=C/c3cc([N+](=O)[O-])ccc3O)S2)cc1,-1.0,1.5,3.3,30.5*
CC(C)CCn1cnc2c(oc3nc4c(cc32)CCCC4)c1=O,0.0,-2.3,-4.5,-4.3
Cc1ccc(/C=N/n2cc(-c3ccccc3)[nH]c2=S)s1,-3.8,-4.4,2.9,52.6*
c1ccc(CSc2ccc3nnc(-c4ccccn4)n3n2)cc1,10.8*,-0.5,1.5,-3.6
O=C(NCCOc1ccccc1F)c1cc(F)c(F)cc1Cl,-2.2,-2.3,-0.8,-6.5
Cc1ccc(NC(=O)N2CCCC2C(=O)Nc2ccc3c(c2)OCCO3)cc1 (stereo not given),-3.4,-0.7,0.8,0.8
NC(=O)C1CCCN(C(=S)Nc2cccc3ccccc23)C1 (stereo not given),1.2,-0.9,1.0,-7.4
COc1ccc(CNC(=O)c2ccc3c(=O)n(-c4ccccc4)c(=O)[nH]c3c2)cc1,-3.4,-4.6,-2.5,2.0
Cc1c(OCC(=O)NCC2CCC(C(=O)NCCCO)CC2)ccc2c(-c3ccccc3)cc(=O)oc12 (stereo not given),-0.1,-1.3,-1.9,-7.5
CN(C)c1ccc(/C=N/NC(N)=S)cc1[N+](=O)[O-],-3.2,-3.0,18.7*,8.9
CNC(=O)c1cn(-c2ccccc2)c(=O)c2ccccc12,-1.8,6.1*,-2.4,-8.7
O=C(O)[C@H](Cc1ccccc1)NC(=O)N1CCN(c2ccccc2)CC1,-4.8,-3.2,17.2*,3.4
C=CCN(C(=O)CCC(=O)Nc1cc(C)on1)C(C(=O)NC(C)(C)CC)c1cccc(OC)c1OC (stereo not given),1.6,0.5,0.3,-4.0
O=C(N/C(=C\c1ccco1)C(=O)N1CCCC1)c1ccccc1,-2.6,-1.0,3.2,31.5*
Cc1cc(NC(=O)CCC(=O)N(CC(=O)NCC2CCCO2)c2ccc(F)c(Cl)c2)no1 (stereo not given),0.3,-1.4,2.3,-0.5
CCOC(=O)c1ccccc1NC1CC(=O)N(c2ccccc2C)C1=O (stereo not given),-1.0,-2.2,-0.2,-6.6
CC(C)(c1ccccc1)c1ccc(OCCCNCCO)cc1,-1.8,5.4*,3.0,19.7
COc1cccc(/C=N/Nc2nc(Nc3ccc([N+](=O)[O-])cc3)nc(N3CCCC3)n2)c1O,-4.7,-0.2,3.9,2.7
COC(=O)c1cccc2c1NC(=O)C2=O,-1.9,-3.4,17.0*,4.0
SMILES,VIM-2 inhibitor,IMP-1 inh,Fh CTSL1 inh,PfM18AAP inh
O=C(Oc1oc(-c2ccco2)nc1C=Nc1ccccc1)c1ccoc1,-1.7,-2.8,13.9,-8.0
N/C(Cn1cncn1)=N\NC(=O)c1ccc(Cl)cc1Cl,-2.5,-3.5,3.5,10.2
Cc1cc(=O)[nH]c(SCC(=O)Nc2nnc(CC(C)C)s2)n1,-1.7,-1.1,-2.7,-0.6
S=c1[nH]nc(-c2ccc(Br)o2)n1Cc1ccccc1,-1.4,-4.6,3.5,4.8
CCOC(=O)C1CCCN(C(=O)c2cc(CN3C(=O)c4ccccc4C3=O)ccc2OC)C1 (stereo not given),.,.,-1.0,.
Cc1cc(C)cc(C(=O)NCCC(=O)N2CCC3(CC2)NCCc2[nH]cnc23)c1,-2.1,-4.5,-1.9,3.9
CC1CCN(C(=O)C(=O)c2cn(CC(=O)N3CCCC3)c3ccccc23)CC1,-1.4,-2.3,0.6,6.7
NC(=S)N/N=C/c1ccc(Br)o1,-2.4,-2.2,17.3*,11.1
COc1cccc(/C=N/Nc2nn3cnnc3c3ccccc23)c1O,0.1,-3.4,2.1,30.9*

# Bioassay records as filed in PubChem BioAssay.
